Five compounds from ChEMBL document CHEMBL3046507, “Synthesis and herbicidal activities of novel 3-N-substituted amino-6-methyl-4-(3-trifluoromethylphenyl)pyridazine derivatives” (2008) can be followed below.

Assay [1] has as its system Brassica rapa subsp. oleifera. As to the kind of experiment: Herbicidal activity against Brassica rapa subsp. oleifera assessed as inhibition of fresh plant weight at 150 g/ha using postemergence protocol measured after 24 days under green house conditions. The following applies: post-emergence.
The test system of assay [2] is Brassica rapa subsp. oleifera. As to the kind of experiment: Herbicidal activity against Brassica rapa subsp. oleifera assessed as inhibition of fresh plant weight at 750 g/ha using preemergence protocol measured after 24 days under green house conditions. The following applies: pre-emergence.
Assay [3] has as its system Amaranthus retroflexus. Briefly: Herbicidal activity against Amaranthus retroflexus assessed as inhibition of fresh plant weight at 750 g/ha using postemergence protocol measured after 24 days under green house conditions. The following applies: post-emergence.
The subject of assay [4] is Amaranthus retroflexus. As to the kind of experiment: Herbicidal activity against Amaranthus retroflexus assessed as inhibition of fresh plant weight at 600 g/ha using postemergence protocol measured after 24 days under green house conditions. The note with it: post-emergence.
Assay [5] has as its system Spirodela polyrhiza. Briefly: Inhibition of chlorophyll in Spirodela polyrhiza fronds at 10 ug/mL using light intensity of 45 uE/m2/s measured after 7 days. The class given is functional. The note with it: 168 h. The procedure, abridged: (§1)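 Giant duckweed assay. Compound in DMF dropped onto filter paper, solvent evaporated 15 min, paper placed in flask with 15 mL fresh medium and shaken >10 min. 10 fronds inoculated per flask and grown 7 days at 23-26 °C, 16 h light/8 h dark, ca. 45 µE m^-2 s^-1. DMF plus medium served as control. Chl extracted in 96% ethanol overnight at 4 °C; OD read at 665 and 649 nm; content expressed as percent of control.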

Assay [6] relates to Spirodela polyrhiza. As to the kind of experiment: Inhibition of chlorophyll in Spirodela polyrhiza fronds at 1 ug/mL using light intensity of 45 uE/m2/s measured after 7 days. The class given is functional. The following applies: 168 h. The procedure, abridged:
as §1

Assay [7] concerns Echinochloa crus-galli. As to the kind of experiment: Herbicidal activity against Echinochloa crus-galli (barnyard grass) assessed as inhibition of fresh plant weight at 750 g/ha using postemergence protocol measured after 24 days under green house conditions. The following applies: post-emergence.
The subject of assay [8] is Digitaria. Briefly: Herbicidal activity against Digitaria adscendens assessed as inhibition of fresh plant weight at 750 g/ha using preemergence protocol measured after 24 days under green house conditions. The following applies: in Digitaria adscendens, pre-emergence.
The subject of assay [9] is Brassica rapa subsp. oleifera. Briefly: Herbicidal activity against Brassica rapa subsp. oleifera assessed as inhibition of fresh plant weight at 75 g/ha using postemergence protocol measured after 24 days under green house conditions. The following applies: post-emergence.
Assay [10] concerns Echinochloa crus-galli. Briefly: Herbicidal activity against Echinochloa crus-galli (barnyard grass) assessed as inhibition of fresh plant weight at 750 g/ha using preemergence protocol measured after 24 days under green house conditions. The note with it: pre-emergence.
The test system of assay [11] is Amaranthus retroflexus. Briefly: Herbicidal activity against Amaranthus retroflexus assessed as inhibition of fresh plant weight at 300 g/ha using postemergence protocol measured after 24 days under green house conditions. The note with it: post-emergence.
The test system of assay [12] is Amaranthus retroflexus. Briefly: Herbicidal activity against Amaranthus retroflexus assessed as inhibition of fresh plant weight at 750 g/ha using preemergence protocol measured after 24 days under green house conditions. The following applies: pre-emergence.
Assay [13] concerns Amaranthus retroflexus. Briefly: Herbicidal activity against Amaranthus retroflexus assessed as inhibition of fresh plant weight at 75 g/ha using postemergence protocol measured after 24 days under green house conditions. The note with it: post-emergence.
For assay [14], the system named is Amaranthus retroflexus. Briefly: Herbicidal activity against Amaranthus retroflexus assessed as inhibition of fresh plant weight at 150 g/ha using postemergence protocol measured after 24 days under green house conditions. The following applies: post-emergence.
The subject of assay [15] is Digitaria. As to the kind of experiment: Herbicidal activity against Digitaria adscendens assessed as inhibition of fresh plant weight at 750 g/ha using postemergence protocol measured after 24 days under green house conditions. The following applies: in Digitaria adscendens, post-emergence.
The subject of assay [16] is Brassica rapa subsp. oleifera. Briefly: Herbicidal activity against Brassica rapa subsp. oleifera assessed as inhibition of fresh plant weight at 300 g/ha using postemergence protocol measured after 24 days under green house conditions. The following applies: post-emergence.
Assay [17] relates to Brassica rapa subsp. oleifera. Briefly: Herbicidal activity against Brassica rapa subsp. oleifera assessed as inhibition of fresh plant weight at 750 g/ha using postemergence protocol measured after 24 days under green house conditions. The note with it: post-emergence.
For assay [18], the system named is Brassica rapa subsp. oleifera. Briefly: Herbicidal activity against Brassica rapa subsp. oleifera assessed as inhibition of fresh plant weight at 600 g/ha using postemergence protocol measured after 24 days under green house conditions. The following applies: post-emergence.
For assay [19], the system named is Echinochloa crus-galli. As to the kind of experiment: Herbicidal activity against Echinochloa crus-galli (barnyard grass) assessed as inhibition of fresh plant weight at 600 g/ha using postemergence protocol measured […] under green house conditions. The class given is functional. The following applies: post-emergence. In outline: (§2)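 Weed seedlings at one-leaf-and-one-stem stage sprayed post-emergence with test solution at 750, 600, 300, 150 or 75 g/ha. Aboveground fresh weight determined 24 days after treatment; percent inhibition calculated relative to controls. Two replicates per treatment.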

In assay [20] the test system is Amaranthus retroflexus. As to the kind of experiment: Herbicidal activity against Amaranthus retroflexus assessed as inhibition of fresh plant weight at 600 g/ha using preemergence protocol measured […] under green house conditions. The note with it: pre-emergence. The class given is functional. The procedure, abridged:
(§3)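 Pre-emergence treatment. Aboveground fresh weight measured 24 days later; percent inhibition calculated against controls. Two replicates per treatment.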

Assay [21] relates to Echinochloa crus-galli. Briefly: Herbicidal activity against Echinochloa crus-galli (barnyard grass) assessed as inhibition of fresh plant weight at 600 g/ha using preemergence protocol […] under green house conditions. The class given is functional. The following applies: pre-emergence. In outline: as §3
Assay [22] relates to Digitaria. Briefly: Herbicidal activity against Digitaria adscendens assessed as inhibition of fresh plant weight at 600 g/ha using preemergence protocol […] under green house conditions. The class given is functional. The note with it: in Digitaria adscendens, pre-emergence. In outline:
as §3

Assay [23] deals with Digitaria. Briefly: Herbicidal activity against Digitaria adscendens assessed as inhibition of fresh plant weight at 600 g/ha using postemergence protocol […] under green house conditions. The note with it: in Digitaria adscendens, post-emergence. The class given is functional. The procedure, abridged: as §2
For assay [24], the system named is Brassica rapa subsp. oleifera. As to the kind of experiment: Herbicidal activity against Brassica rapa subsp. oleifera assessed as inhibition of fresh plant weight at 600 g/ha using preemergence protocol measured […] under green house conditions. The class given is functional. The note with it: pre-emergence. In outline: as §3

The inhibition is the relative decrease from the control value, in per cent. Turning to `Cc1cc(-c2cccc(C(F)(F)F)c2)c(Nc2ccccc2)nn1`, the inhibition at 150 g/ha in assay [1] was 74%; in the assay with Amaranthus retroflexus [14], 41%. Also, the inhibition at 750 g/ha was 48% in assay [2]; 60% in the assay with Amaranthus retroflexus [3]; 15% in the assay on Echinochloa crus-galli [7]; 43% in the assay on Digitaria [8]; 43% in the assay on Echinochloa crus-galli [10]; 33% with Amaranthus retroflexus [12]. Also, the inhibition at 750 g/ha in the assay with Digitaria [15] was 0%; in assay [17], 99%. Besides, the inhibition at 600 g/ha in the assay on Amaranthus retroflexus [4] was 61%; in [18], 92%. Also, testing at 10 µg/mL in the assay with Spirodela polyrhiza [5] gave an inhibition of 100%. In the assay on Spirodela polyrhiza [6], this compound returned an inhibition at 1 µg/mL of 100%. The inhibition at 75 g/ha worked out at 66% in assay [9] and 18% in the assay on Amaranthus retroflexus [13]. The inhibition at 300 g/ha turned out to be 43% in the assay on Amaranthus retroflexus [11] and 84% in [16].

`Cc1cc(-c2cccc(C(F)(F)F)c2)c(Nc2ccccc2F)nn1`: the inhibition at 150 g/ha in assay [1] was determined as 67%; in the assay on Amaranthus retroflexus [14], 48%. The inhibition at 750 g/ha in [2] amounted to 18%; in the assay on Amaranthus retroflexus [3], 100%; in the assay on Echinochloa crus-galli [7], 21%; with Digitaria [8], 15%; in the assay with Echinochloa crus-galli [10] it was 0%; in the assay with Amaranthus retroflexus [12] it was 0%. Also, the inhibition at 750 g/ha in the assay on Digitaria [15] was determined as 40%; in assay [17], 100%. The inhibition at 600 g/ha is 75% in the assay on Amaranthus retroflexus [4] and 96% in assay [18]. Testing at 10 µg/mL in the assay with Spirodela polyrhiza [5] gave an inhibition of 100%. This compound also yielded an inhibition at 1 µg/mL in the assay with Spirodela polyrhiza [6] of 100%. In addition, the values for the inhibition at 75 g/ha (in [9]; in the assay with Amaranthus retroflexus [13]) were 60% and 39%, respectively. Also, the values for the inhibition at 300 g/ha (with Amaranthus retroflexus [11]; in assay [16]) were 58% and 88%, respectively.

For `CCOC(=O)n1nc(C)cc(-c2cccc(C(F)(F)F)c2)c1=O`, the inhibition at 600 g/ha in the assay with Echinochloa crus-galli [19] was determined as 0%; in the assay with Amaranthus retroflexus [20], 100%; with Echinochloa crus-galli [21], 46%; in the assay on Amaranthus retroflexus [4], 61%; with Digitaria [22] it was 100%; in the assay with Digitaria [23], 13%. Moreover, the figures for the inhibition at 600 g/ha in assay [24] and in [18] were 87% and 55%, respectively. In the assay with Spirodela polyrhiza [5], this compound showed an inhibition at 10 µg/mL of 100%.

Turning to `CCCn1nc(C)cc(-c2cccc(C(F)(F)F)c2)c1=O`, the inhibition at 600 g/ha stood at 5% in the assay with Echinochloa crus-galli [19]; 51% in the assay with Amaranthus retroflexus [20]; 82% in the assay with Echinochloa crus-galli [21]; 28% in the assay with Amaranthus retroflexus [4]; 100% with Digitaria [22]; 19% in the assay on Digitaria [23]. Further, the values for the inhibition at 600 g/ha in assay [24] and in [18] were 61% and 6%, respectively. Besides, testing at 10 µg/mL in the assay on Spirodela polyrhiza [5] gave an inhibition of 90%.

As for `O=C(Nc1ccc(F)cc1F)c1cccnc1Oc1cccc(C(F)(F)F)c1` [DIFLUFENICAN], the inhibition at 150 g/ha in assay [1] amounted to 88%; in the assay with Amaranthus retroflexus [14], 70%. Moreover, the inhibition at 750 g/ha in assay [2] is 71%; in the assay with Amaranthus retroflexus [3] it was 100%; in the assay on Echinochloa crus-galli [7], 67%; with Digitaria [8], 100%; with Echinochloa crus-galli [10] it was 94%; in the assay with Amaranthus retroflexus [12], 90%. In addition, the values for the inhibition at 750 g/ha (in the assay on Digitaria [15]; in [17]) were 83% and 98%, respectively. In addition, the results for the inhibition at 600 g/ha (with Amaranthus retroflexus [4]; in assay [18]) were 100% and 98%, respectively. For the same compound, in the assay with Spirodela polyrhiza [5], the inhibition at 10 µg/mL amounted to 94%. Also, in the assay on Spirodela polyrhiza [6], at 1 µg/mL the inhibition was 90%. Also, the figures for the inhibition at 75 g/ha (in assay [9]; in the assay with Amaranthus retroflexus [13]) were 44% and 41%, respectively. Further, the results for the inhibition at 300 g/ha (with Amaranthus retroflexus [11]; in assay [16]) were 74% and 94%, respectively.
